According to ChEMBL document CHEMBL1671641, “1,5-benzodiazepines, a novel class of hepatitis C virus polymerase nonnucleoside inhibitors” (Antimicrob Agents Chemother, 2008):

Key:
Hepatitis C virus [1] = assay: Antiviral activity against Hepatitis C virus 1b infected in human HuH7 cells assessed as inhibition of viral replication after 3 days by luciferase reporter assay; format: functional, organism-based, Hepacivirus hominis, genotype 1b, Huh-7; details: huh-7
In short: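 HCV 1b subgenomic luciferase reporter replicon (clone ET) cells, 2,500 per well, were exposed to a nine-point 1/4 dilution series for 3 days. Replication was read as luciferase activity. Values are means ± SD from 2 to 23 independent experiments run in quadruplicate.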

MT4 = assay: Cytotoxicity against LTR-Luc transfected human MT4 cells […] after 3 days by ATPLite assay; format: cell-based; details: mt4, 72 h, 72 h
[2] = Cytotoxicity against CMV-Luc transfected human HuH7 cells after 5 days; format: cell-based, Huh-7; details: huh-7, 120 h, 120 h
Hepatitis C virus [3] = assay: Inhibition of Hepatitis C virus 1b J4 recombinant NS5B Cdelta 21 RNA dependent RNA polymerase overexpressed in Escherichia coli BL21 (DE3) by RdRp primer-dependent transcription assay; set-up: species or system Hepatitis C virus subtype 1b
Hepatitis C virus [4] = assay: Inhibition of Hepatitis C virus 1b J4 recombinant NS5B Cdelta 21 RNA dependent RNA polymerase overexpressed in Escherichia coli BL21 (DE3) assessed as [alpha-33P]UTP incorporation by RdRp primer-independent transcription assay; set-up: species or system Hepatitis C virus subtype 1b
In short: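 De novo (primer-independent) RdRp assay: 190 nM NS5BΔ21 (1b J4) with 86 nM HCV 3′ UTR template RNA, 0.5 mM each ATP/GTP/CTP, 10 μM UTP plus [α-³³P]UTP, in 20 mM Tris-HCl pH 7.5, 1 mM DTT, 5 mM MgCl₂, 20 mM NaCl. Incubated 2 h at room temperature, stopped with EDTA/tRNA, TCA-precipitated on filters, and scintillation-counted. Quadruplicate.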

Hepatitis C virus [5] = assay: Non competitive inhibition of Hepatitis C virus 1b J4 recombinant NS5B Cdelta 21 RNA dependent RNA polymerase overexpressed in Escherichia coli BL21 (DE3) in presence of radiolabeled 20 nM GTP; set-up: species or system Hepatitis C virus subtype 1b
In short: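 Primer-dependent RdRp assay using purified C-terminally truncated NS5BΔ21 (genotype 1b J4) expressed in E. coli BL21(DE3). Enzyme was incubated with a poly(rC)/oligo(rG13) template, radiolabeled GTP at 20 nM, and a range of inhibitor concentrations. IC50 was derived by nonlinear regression of the dose-response curves. The run was done once in quadruplicate, reported as means ± SEM.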

Hepatitis C virus [6] = assay: Non competitive inhibition of Hepatitis C virus 1b J4 recombinant NS5B Cdelta 21 RNA dependent RNA polymerase overexpressed in Escherichia coli BL21 (DE3) in presence of radiolabeled 200 uM GTP

For `CC(=O)N1c2ccccc2NC2=C(C(=O)CC(C)(C)C2)C1c1ccc(OCc2ccccc2)c(Cl)c1` (single isomer, unassigned; 4a), the EC50 (Hepatitis C virus [1]) was 1900 nM, the CC50 (MT4) was 16400 nM and the CC50 [2] was > 32000 nM. For the same compound, the IC50 (Hepatitis C virus [3]) was 1000 nM, the IC50 (Hepatitis C virus [4]) was 900 nM and the IC50 (Hepatitis C virus [5]) was 1000 nM. For the same compound, the IC50 (Hepatitis C virus [6]) was 1300 nM.
